Results from ChEMBL document CHEMBL4041488, “Structural Characterization and Assessment of the Cytotoxicity of 2,3-Dihydro-1H-indene Derivatives and Coumarin Glucosides from the Bark of Streblus indicus” (J Nat Prod, 2016).
pIC50: −log10 of the molar value.

What was measured:
[1] = test system: A549; test: Cytotoxicity against human A549 cells assessed as reduction in cell viability after 48 hrs by MTT assay; format: functional, cell-based; conditions: A549, 48 h
Summary of the method: (§1)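 1 × 10^4 cells per well, pre-incubated 12 h at 37 °C under 5% CO2, then exposed to serial dilutions of compound (paclitaxel as reference) for 48 h. MTT reagent (5 mg/mL) added for a further 4 h, formazan dissolved in DMSO, absorbance read at 570 nm. Three independent experiments, each in triplicate; IC50 from sigmoid curve fitting.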

[2] = test system: MCF7; test: Cytotoxicity against human MCF7 cells assessed as reduction in cell viability after 48 hrs by MTT assay; format: functional, cell-based; conditions: MCF7, 48 h; summary of the method: as §1

Row | Compound | pIC50 [1] | pIC50 [2]
1 | COc1cc(O)ccc1C(=O)C[C@H]1c2ccc(O)c(O)c2C[C@@H]1C(C)(C)O | 5.60 | 5.41
2 | COc1cc(C(=O)OC[C@H]2O[C@@H](Oc3ccc4ccc(=O)oc4c3)[C@H](O)[C@@H](O)[C@@H]2O)cc(OC)c1O | < 5.00 | < 5.00
3 | COC(=O)C[C@@H]1c2c(-c3ccc(O)cc3OC)cc(O)c(O)c2C[C@H]1C(C)(C)O | 5.22 | 5.14
4 | COc1cc(C(=O)OC[C@H]2O[C@@H](Oc3cc4oc(=O)ccc4cc3OC)[C@H](O)[C@@H](O)[C@@H]2O)ccc1O[C@@H]1O[C@H](CO)[C@@H](O)[C@H](O)[C@H]1O | < 5.00 | < 5.00
5 | COc1cc(O)ccc1C(=O)C[C@@H]1c2ccc(O)c(O)c2C[C@H]1C(C)(C)O | 5.66 | 5.48
6 | COc1cc2ccc(=O)oc2cc1O[C@@H]1O[C@H](COC(=O)c2cc(OC)c(O[C@@H]3O[C@H](CO)[C@@H](O)[C@H](O)[C@H]3O)c(OC)c2)[C@@H](O)[C@H](O)[C@H]1O | < 5.00 | < 5.00
7 | COc1cc2ccc(=O)oc2cc1O[C@@H]1O[C@H](COC(=O)CCc2cc(OC)c(O[C@@H]3O[C@H](CO)[C@@H](O)[C@H](O)[C@H]3O)c(OC)c2)[C@@H](O)[C@H](O)[C@H]1O | < 5.00 | < 5.00
8 | COC(=O)C[C@@H]1c2c(-c3ccc(O)cc3OC)cc(O)c(O)c2C[C@@H]1C(C)(C)O | 5.25 | 5.17
